Published values from different studies.
Compare with care: the assays were run in different laboratories.
PKM: Pyruvate kinase PKM (PKM, Homo sapiens, UniProt P14618)
SIRT6: NAD-dependent protein deacylase sirtuin-6 (SIRT6, Homo sapiens, UniProt Q8N6T7)
OR5K1: OR5K1 (Homo sapiens, UniProt Q8NHB7)
HTR7: 5-hydroxytryptamine receptor 7 (HTR7, Homo sapiens, UniProt P34969)
HTR6: 5-hydroxytryptamine receptor 6 (HTR6, Homo sapiens, UniProt P50406)

| SMILES | target | observed | mode | technique | setting | quantity | value |
| --- | --- | --- | --- | --- | --- | --- | --- |
| Cc1cc(NS(=O)(=O)c2cc3c(cc2F)NC(=O)CC3)ccc1Cl | PKM | enzyme activity | activator | – | – | AC50 | 0.6 µM |
| CC1=C(/C=C/C2=CCC[C@@]3(C)[C@H]2CC[C@@H]3[C@@](C)(O)CCCC(C)C)C[C@@H](O)CC1 | Oxysterols receptor LXR-beta (NR1H2, Homo sapiens, UniProt P55055) | coactivator recruitment | agonist | TR-FRET | – | EC50 | 0.01 to 0.1 µM |
| N#Cc1ccc(CONC(=O)c2ccc(C(N)=O)cc2)cc1 | SIRT6 | enzyme activity | inhibitor | fluorescence | – | IC50 | 11.7 µM |
| Cc1ccc(C(=O)Nc2ccc(Oc3cc4cnn(C)c4cc3-c3cn[nH]c3)c(F)c2)c(=O)n1-c1ccc(F)cc1 | Vascular endothelial growth factor receptor 3 (FLT4, Homo sapiens, UniProt P35916) | enzyme activity in cells | inhibitor | – | – | IC50 | > 0.316 µM |
| COc1cnccn1 | OR5K1 | cAMP | agonist | – | – | EC50 | > 1500 µM |
| CN1CCN(C2=Nc3cscc3/C(=C/C#N)c3cscc32)CC1 | HTR7 | ligand displacement | – | radioligand | cell membranes | Ki | 0.153 µM |
| Cc1ccc(NS(=O)(=O)c2ccc3c(c2)CCC(=O)N3)cc1F | PKM | enzyme activity | activator | – | – | AC50 | 0.54 µM |
| CCc1nc2cc(OCCCCN3CCC(c4cccc(Cl)c4Cl)CC3)ccc2s1 | HTR6 | cell-free assay | – | radioligand | – | Ki | 0.96 µM |
| O=C(Nc1cc(C2CCCCC2)[nH]n1)c1ccc(Br)cc1 | Cyclin-dependent kinase 2 (CDK2, Homo sapiens, UniProt P24941) | binding | – | – | – | Kd | > 100 µM |
| Cc1ccc(NS(=O)(=O)c2cc3c(cc2NC(C)CO)NC(=O)CC3)cc1C (stereo not shown) | PKM | enzyme activity | activator | – | – | AC50 | 0.23 µM |
| CN1CCC(=C2c3ccccc3C=Cc3ccccc32)CC1 | HTR7 | ligand displacement | – | radioligand | cell membranes | Ki | 0.024 µM |
| Cc1cnc(C)cn1 | OR5K1 | cAMP | agonist | – | – | EC50 | > 1500 µM |
| NC(=O)c1ccc(C(=O)NOCc2cccc(Br)c2)cc1 | SIRT6 | enzyme activity | inhibitor | fluorescence | – | IC50 | 5.24 µM |
| Cc1cc2nc3c(=O)[nH]c(=O)nc-3n(C[C@H](O)[C@H](O)[C@H](O)COP(=O)(O)OP(=O)(O)OC[C@H]3O[C@@H](n4cnc5c(N)ncnc54)[C@H](O)[C@@H]3O)c2cc1C | Nucleolysin TIAR (Homo sapiens, UniProt Q01085) | binding | – | – | lysate | Kd | 0.011 µM |
| O=C(NOCc1ccc(C(F)(F)F)cc1)c1ccc(CO)cc1 | SIRT6 | enzyme activity | inhibitor | fluorescence | – | IC50 | 6.68 µM |
| CCCCN1CCC(COC(=O)c2ccc(N)c(OCF)c2)CC1 | HTR6 | cell-free assay | – | radioligand | – | Ki | > 10 µM |
| Cc1ccc(Sc2ccc(CONC(=O)c3ccc(C(N)=O)cc3)cc2C(F)(F)F)cc1 | SIRT6 | enzyme activity | inhibitor | fluorescence | – | IC50 | 1.5 µM |
| Nc1nc2c(ncn2[C@@H]2O[C@H](COP(=O)(O)OP(=O)(O)O)[C@@H](OP(=O)(O)OP(=O)(O)O)[C@H]2O)c(=O)[nH]1 | Xanthine-guanine phosphoribosyltransferase (Escherichia coli, UniProt P0A9M5) | binding | – | ITC | – | Kd | 3.2 µM |
| COc1cccc(Sc2ccc(CONC(=O)c3ccc(C(N)=O)cc3)cc2C(F)(F)F)c1 | SIRT6 | enzyme activity | inhibitor | fluorescence | – | IC50 | 1.12 µM |
| Cc1ccc(NS(=O)(=O)c2cc3c(cc2-c2ccccc2)NC(=O)CO3)cc1C | PKM | enzyme activity | activator | – | – | AC50 | > 20 µM |
| Cc1cccc(CONC(=O)c2ccc(C(N)=O)cc2)c1 | SIRT6 | enzyme activity | inhibitor | fluorescence | – | IC50 | 3.94 µM |
| CN(CC(=O)N(Cc1cc(C(C)(C)C)cc(C(C)(C)C)c1)c1ccc(C(=O)O)c(O)c1)S(=O)(=O)c1c(F)c(F)c(F)c(F)c1F | Signal transducer and activator of transcription 3 (STAT3, Homo sapiens, UniProt P40763) | ligand displacement | – | FP | – | Ki | 37.5 µM |
